In ChEMBL document CHEMBL1125464, “1,3,6-trisubstituted indoles as peptidoleukotriene antagonists: benefits of a second, polar, pyrrole substituent” (J Med Chem, 1992):

Legend:
[1] = Negative logarithm of the molar dissociation constant; format: ADME
In short: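 Paired guinea pig tracheal spirals at 37 °C in Krebs gassed with 95% O2/5% CO2, 2 g resting tension. Responses expressed relative to 30 uM carbachol. Antagonist or vehicle preincubated 30 min, then cumulative LTE4 concentration-response curves, one per tissue. EC50 by linear regression; KB = [antagonist]/(dose ratio − 1), per Furchgott.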

[2] = species: Cavia porcellus; assay: Inhibition of LTE4 (8 nM) induced contraction of guinea pig tracheal spirals at a concentration of 10 nM; format: functional, Trachea
In short: (§1)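 Paired tracheal spirals at 37 °C in Krebs gassed with 95% O2/5% CO2 under 2 g tension, given repeated LTE4 challenges of 10 min. Compound or vehicle added 10 min before a third challenge. % inhibition = (2nd − 3rd response)/2nd × 100, corrected by subtracting the vehicle value. Paired t test, n ≥ 4.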

[3] = species: Cavia porcellus; assay: Dissociation constant on guinea pig tracheal spirals utilizing LTE4 as agonist; conditions: Trachea
[4] = species: Cavia porcellus; assay: Inhibition of LTE4 (8 nM) induced contraction of guinea pig tracheal spirals at a concentration of 3.3 uM; format: functional, Trachea; in short: as §1
[5] = species: Cavia porcellus; assay: Inhibition of LTE4 (8 nM) induced contraction of guinea pig tracheal spirals at a concentration of 0.5 uM; NS=not statistically significant; format: functional; conditions: Trachea; in short: as §1
[6] = system: Cavia porcellus; assay: Protection of conscious guinea pig lung function was determined by comparison of time required for the challenged animals to exhibit labored abdominal breathing after oral dose of 3 uM/kg; format: functional
In short: (§2)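 Conscious guinea pigs pretreated with indomethacin (10 mg/kg ip) and propranolol (5 mg/kg ip). Compound in PEG400 (<10% v/v)/PBS given orally 180 min before a challenge of up to 5 min with aerosolized 60 uM LTD4. Time to abdominal dyspnea scored blind. % protection is taken against vehicle controls; no end point by 300 s counts as 100%. Unpaired t test.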

[7] = species: Cavia porcellus; assay: Inhibition of LTE4 (8 nM) induced contraction of guinea pig tracheal spirals at a concentration of 0.1 uM; format: functional, Trachea; in short: as §1
[8] = species: Cavia porcellus; assay: Inhibition of LTE4 (8 nM) induced contraction of guinea pig tracheal spirals at a concentration of 1 nM; format: functional, Trachea; in short: as §1
[9] = species: Cavia porcellus; assay: Inhibition constant for the displacement of [3H]LTD4 on guinea pig lung parenchymal membranes; parameters: species or system Lung parenchyma
In short: (§3)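 Membranes from perfused lungs of male Hartley guinea pigs (300-400 g) in PIPES pH 7.5 with 10 mM CaCl2, 10 mM MgCl2, 2 mM cysteine and 2 mM glycine. 1 nM 3H-LTD4 at 22 °C for 30 min; nonspecific binding with 2 uM LTD4. Filtration, then scintillation counting. IC50 by nonlinear least squares, Ki by Cheng-Prusoff; mean of two experiments in duplicate.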

[10] = system: Cavia porcellus; assay: Protection of conscious guinea pig lung function was determined by comparison of time required for the challenged animals to exhibit labored abdominal breathing after oral dose of 30 uM/kg; format: functional; in short: as §2
[11] = species: Cavia porcellus; assay: Inhibition of LTE4 (8 nM) induced contraction of guinea pig tracheal spirals at a concentration of 1 uM; format: functional, Trachea; in short: as §1
[12] = species: Cavia porcellus; assay: Compound was evaluated for the displacement of [3H]LTD4 on guinea pig lung parenchymal membranes; parameters: species or system Lung parenchyma; in short: as §3
[13] = system: Cavia porcellus; assay: Protection of conscious guinea pig lung function was determined by comparison of time required for the challenged animals to exhibit labored abdominal breathing after oral dose of 10 uM/kg; format: functional; in short: as §2
[14] = system: Cavia porcellus; assay: Protection of conscious guinea pig lung function was determined by comparison of time required for the challenged animals to exhibit labored abdominal breathing after oral dose of 0.3 uM/kg; format: functional; in short: as §2
[15] = species: Cavia porcellus; assay: Inhibition of LTE4 (8 nM) induced contraction of guinea pig tracheal spirals at a concentration of 10 uM; format: functional, Trachea; in short: as §1
[16] = species: Cavia porcellus; assay: Inhibition of LTE4 (8 nM) induced contraction of guinea pig tracheal spirals at a concentration of 3.3 uM; NS=not statistically significant; format: functional; conditions: Trachea; in short: as §1
[17] = species: Cavia porcellus; assay: Inhibition of LTE4 (8 nM) induced contraction of guinea pig tracheal spirals at a concentration of 100 nM; format: functional, Trachea; in short: as §1
[18] = species: Cavia porcellus; assay: Inhibition of LTE4 (8 nM) induced contraction of guinea pig tracheal spirals at a concentration of 0.50 uM; format: functional, Trachea; in short: as §1
[19] = species: Cavia porcellus; assay: Inhibition of LTE4 (8 nM) induced contraction of guinea pig tracheal spirals at a concentration of 0.33 uM; format: functional, Trachea; in short: as §1

`COc1cc(C(=O)NS(=O)(=O)c2ccccc2)ccc1Cc1cn(C2CCCC2)c2ccc(NC(=O)OC3CCCC3)cc12` gave a pKB [1] of 7.84.

Work on `COc1cc(C(=O)NS(=O)(=O)c2ccccc2)ccc1Cn1cc(CCC(N)=O)c2ccc(OCCC3CCCC3)cc21` yielded an Inhibition [2] of 29% and a Kb [3] of 10.3 nM.

`COc1cc(C(=O)NS(=O)(=O)c2ccccc2)ccc1Cn1cc(C(C)=O)c2ccc(NC(=O)OC3CCCC3)cc21` showed a Kb [3] of 0.123 nM.

For `CCCCOC(=O)Nc1ccc2c(C)c(C)n(Cc3ccc(C(=O)O)cc3OC)c2c1`, the Inhibition [4] was 81% and the NS [5] was “not statistically significant”.

With `COc1cc(C(=O)NS(=O)(=O)c2ccccc2C)ccc1Cn1cc(CCC(N)=O)c2ccc(NC(=O)CC3CCCC3)cc21` the Kb [3] was 0.095 nM and the Protection [6] was 63%.

Work on `COc1cc(C(=O)O)ccc1Cc1cn(C)c2ccc(NC(=O)CC3CCCC3)cc12` yielded an Inhibition [7] of 94%.

`CNC(=O)CCc1cn(Cc2ccc(C(=O)NS(=O)(=O)c3ccccc3C)cc2OC)c2cc(C(=O)NCC3CCCC3)ccc12` showed an Inhibition [8] of 57%, a Ki [9] of 1.53 nM and a Protection [10] of 44%. The Kb [3] was 0.399 nM.

Work on `COc1cc(C(=O)O)ccc1Cc1cn(C)c2ccc(C(=O)NCC3CCCC3)cc12` yielded a Ki [9] of 422 nM and an Inhibition [11] of 33%.

Work on `COc1cc(C(=O)O)ccc1Cc1nn(C)c2ccc(C(=O)NCC3CCCC3)cc12` yielded an Inhibition [4] of 37%.

With `CCCC(=O)c1cn(Cc2ccc(C(=O)O)cc2OC)c2cc(NC(=O)CC3CCCC3)ccc12` the Inhibition [7] was 96%.

In the case of `COc1cc(C(=O)NS(=O)(=O)c2ccccc2)ccc1Cc1c[nH]c2ccc(NC(=O)OC3CCCC3)cc12`, the pKB [1] is reported as 9.84.

`COc1cc(C(=O)NS(=O)(=O)c2ccccc2C)ccc1Cn1cc(CC(C)C(=O)N(C)C)c2ccc(C(=O)NCC3CCCC3)cc21` (stereo unspecified) gave a Ki [12] of 2.32 nM, a Kb [3] of 0.65 nM and a Protection [13] of 37%.

`COc1cc(C(=O)NS(=O)(=O)c2ccccc2C)ccc1Cn1cc(C)c2ccc(NC(=O)CC3CCCC3)cc21` showed a Protection [14] of 54% and a Kb [3] of 0.456 nM.

Work on `COc1cc(C(=O)O)ccc1Cn1cc(Cl)c2ccc(NC(=O)OC3CCCC3)cc21` yielded an Inhibition [7] of 41%.

For `COc1cc(C(=O)O)ccc1Cn1ccc2ccc(OCCC3CCCC3)cc21`, the Inhibition [15] was 75%.

In the case of `CCCCOC(=O)Nc1ccc2c(Br)c(Br)n(Cc3ccc(C(=O)O)cc3OC)c2c1`, the NS [16] is reported as “not statistically significant”.

For `COc1cc(C(=O)NS(=O)(=O)c2ccccc2)ccc1Cn1ccc2ccc(NC(=O)OC3CCCC3)cc21`, the Kb [3] was 0.29 nM.

`CCCCOC(=O)Nc1ccc2cc(C)n(Cc3ccc(C(=O)O)cc3OC)c2c1` gave an Inhibition [4] of 41%.

Compound `COc1cc(C(=O)NS(=O)(=O)c2ccccc2C)ccc1Cn1ccc2ccc(OCCC3CCCC3)cc21` has an Inhibition [17] of 21%.

`COc1cc(C(=O)NS(=O)(=O)c2ccccc2C)ccc1Cn1cc(CCC(=O)N2CCOCC2)c2ccc(C(=O)NCC3CCCC3)cc21` showed a Kb [3] of 0.289 nM and a Protection [13] of 53%.

`COc1cc(C(=O)O)ccc1Cn1cc(C(C)=O)c2ccc(NC(=O)OC3CCCC3)cc21` showed an Inhibition [7] of 83%.

In the case of `COc1cc(C(=O)NS(=O)(=O)c2ccccc2C)ccc1Cn1cc(C)c2ccc(C(=O)NCC3CCCC3)cc21`, the Ki [12] is reported as 9.89 nM.

`COc1cc(C(=O)NS(=O)(=O)c2ccccc2C)ccc1Cc1cn(C(C)C(=O)N(C)C)c2ccc(C(=O)NCC3CCCC3)cc12` (stereo unspecified) gave a Kb [3] of 12.1 nM.

`CCN(CC)C(=O)CCc1cn(Cc2ccc(C(=O)NS(=O)(=O)c3ccccc3C)cc2OC)c2cc(C(=O)NCC3CCCC3)ccc12` showed a Ki [12] of 0.54 nM.

Compound `CCCCOC(=O)Nc1ccc2ccn(Cc3ccc(C(=O)O)cc3OC)c2c1` has an Inhibition [18] of 54%, an Inhibition [19] of 25% and a Kb [3] of 155 nM.

`COc1cc(C(=O)O)ccc1Cn1ccc2ccc(NC(=O)CC3CCCC3)cc21` gave an Inhibition [7] of 34% and a Kb [3] of 20.7 nM.

Work on `COc1cc(C(=O)NS(=O)(=O)c2ccccc2C)ccc1Cc1nn(C)c2ccc(C(=O)NCC3CCCC3)cc12` yielded a Ki [12] of 1.87 nM.
